The list is not random: actives were taken first. Their share in the collection is about 4.5%.
GPR7 antagonist = blocks human GPR7 receptor signaling; GPR7-expressing cells, fluorescence antagonist assay; inhibition, % at 4.4 µM; 290,000 compounds, 1.1% hits; P48145; AID 1861; in the data active = inhibition above about 16%, passing the limit was not always enough;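 note: cells stimulated with the agonist NPW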
Target sequence (P48145 whole entry, looked up): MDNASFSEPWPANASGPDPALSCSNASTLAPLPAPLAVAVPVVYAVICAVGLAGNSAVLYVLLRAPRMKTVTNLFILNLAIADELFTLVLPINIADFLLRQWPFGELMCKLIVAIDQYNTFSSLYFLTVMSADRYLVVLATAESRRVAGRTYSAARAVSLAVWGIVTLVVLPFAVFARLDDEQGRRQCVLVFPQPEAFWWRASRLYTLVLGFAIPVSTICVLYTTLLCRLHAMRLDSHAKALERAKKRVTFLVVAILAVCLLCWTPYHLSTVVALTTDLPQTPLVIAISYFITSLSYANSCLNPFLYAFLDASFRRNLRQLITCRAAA
OX1R antag-1 = OX1R (human) antagonism; O43613; OX1R-expressing cells, FRET antagonist read-out; AID 485270; inhibition, % at 6.6 µM; 330,000 compounds, 1.8% hits; in the data active = inhibition mostly above about 38%, no sharp cut-off; inactive = mostly below about 40%
CHO parental Ca = signal in parental CHO cells, OX1R antagonist counter-screen. inhibition, % at 5.6 µM. 330,000 compounds, 0.63% hits. AID 463079. parental CHO-K1, ATP-induced calcium, Fluo-8 fluorescence;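 active = inhibition above that plate's mean sample inhibition plus 3 SD, cut at about 26% in these data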
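Assay system: parental CHO cells; Read-out basis: percent inhibition of ATP-evoked calcium rise, normalized to controls; Benchmarks: ATP and no-ATP DMSO wells; Compound dosing: single nominal dose of 5.6 µM per compound; Signal: Fluo-8 calcium dye fluorescence; Also added: ATP as calcium-mobilizing challenge; Repeats: singlicate.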
TAAR1 agonist = agonists of human TAAR1 | Q96RJ0 | CHO RD-HGA16 TAAR1, Fluo-8 calcium fluorescence; vehicle wells 0%, saturating PEA agonist 100% | activation, % at 3 µM | 360,000 compounds, 0.99% hits;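 active = activation above the mean activation of all test compounds in the run plus 3 SD, cut at about 38% in these data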
Target sequence (Q96RJ0 whole entry, looked up): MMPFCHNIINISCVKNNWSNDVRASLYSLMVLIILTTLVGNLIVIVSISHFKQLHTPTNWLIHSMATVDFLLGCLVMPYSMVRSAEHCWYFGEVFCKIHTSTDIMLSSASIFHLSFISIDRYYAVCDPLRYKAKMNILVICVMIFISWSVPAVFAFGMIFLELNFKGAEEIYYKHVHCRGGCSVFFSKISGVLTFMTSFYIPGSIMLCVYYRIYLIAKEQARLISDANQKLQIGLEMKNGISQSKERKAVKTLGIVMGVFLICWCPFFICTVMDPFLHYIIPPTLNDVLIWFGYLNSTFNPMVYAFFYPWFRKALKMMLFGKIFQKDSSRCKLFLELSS
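Assay system – CHO-derived RD-HGA16 cells with stable Gα16 and human TAAR1 · Compound dosing – one-point dosing at 3 µM (nominal) · Incubation – 17-24 h seeding, 75 min 37 °C dye, 30 min RT · Measured by – kinetic Fluo-8 calcium fluorescence · Control set – DMSO vehicle as 0%, PEA at EC100 as 100% · Repeats – single well for each compound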
TAAR1 antagonist = human TAAR1 antagonism; Q96RJ0; CHO RD-HGA16 TAAR1, Fluo-8 calcium fluorescence, antagonist; inhibition, % at 3 µM; 360,000 compounds, 1.5% hits; AID 624466;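 active = inhibition above a per-plate cutoff, the mean inhibition of test compounds on that plate plus 3 SD, cut at about 49% in these data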
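Test system – hTAAR1-expressing CHO RD-HGA16 cells, Gα16-coupled · Also added – β-PEA at EC80 concentration, post-compound challenge · Compound – 3 µM, single point · Incubation – dye loading 75 min at 37 °C, then 30 min room temperature · Measured by – Fluo-8 intracellular calcium dye fluorescence, real-time kinetic reads · Benchmarks – vehicle and agonist controls · Replicates – singlicate, one well per test compound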
OX1R antag-2 = human HCRTR1 antagonism; AID 434989; 330,000 compounds, 0.43% hits; inhibition, % at 5 µM; O43613; CHO/OX1R cells, Fluo-8 calcium fluorescence, orexin A;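 active = inhibition above its plate's threshold, mean inhibition of all tested compounds on the plate plus 3 SD, cut at about 37% in these data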
OX1R HTRF conf = OX1R (human) antagonism, HTRF confirmed; shares compounds with OX1R antag-1; OX1R-expressing cells, HTRF antagonist assay; inhibition, % at 6.6 µM; 1,800 compounds, 49% hits; AID 492964; in the data active = inhibition above about 55%;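 note: CHO cells expressing OX1R stimulated with orexin A at about EC80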
CHO-K1 HTRF cnt = counter-screen: parental CHO-K1 HTRF response; shares compounds with OX1R antag-1; parental CHO-K1 cells, HTRF counterscreen; inhibition, % at 6.6 µM; 1,800 compounds, 48% hits; in the data active = inhibition above about 17%
Each line names hits and unclear results; the compound was inactive in the other large screens (follow-up assays come after a bar, where shown).

COc1ccc(-c2cc(C(F)F)n3ncc(C(=O)N4CCc5ccccc54)c3n2)cc1	none
O=[N+]([O-])c1cnc(Nc2ccc(Cl)cn2)c([N+](=O)[O-])c1	OX1R antag-1 97 | OX1R HTRF conf inactive | CHO-K1 HTRF cnt 45
Cc1noc(C(=O)Nc2ccc(F)c(Cl)c2)c1Cl	none
O=C(/C=C/c1ccc([N+](=O)[O-])cc1)OCC(=O)N1CCCCCC1	none (no result: GPR7 antagonist)
COc1cccc(-c2ccc(NC(=O)C3CCCN(Cc4ccc(CO)o4)C3)cc2)c1 (stereo not drawn)	none
CCn1nnc(-c2ccccc2NS(=O)(=O)c2ccc(C(=O)OC)cc2)n1	none
Cc1cc(C(=O)N/N=C/c2c(C)[nH]c3ccccc23)n[nH]1	none
O=C(CSc1ccc2nnc(-c3ccc(Cl)cc3)n2n1)N1CCc2ccccc21	none
Cc1csc(NC(=O)c2cnc3ccccc3n2)n1	OX1R antag-1 113.4 | OX1R HTRF conf inactive | CHO-K1 HTRF cnt 47.8
O=C(O)c1cccc(Nc2ccc3nonc3c2[N+](=O)[O-])c1	OX1R antag-1 92 | OX1R HTRF conf 58 | CHO-K1 HTRF cnt 97
Cc1csc2cc(-c3cccc([N+](=O)[O-])c3)c(-c3cccc([N+](=O)[O-])c3)c[n+]12	none
Cc1cc(C)n2[nH]c(=O)c(N=Nc3ccc(S(N)(=O)=O)cc3)c2n1	OX1R antag-1 87.7 | OX1R HTRF conf 57.1 | CHO-K1 HTRF cnt 85.1
NS(=O)(=O)c1ccc(Nc2ccc3nonc3c2[N+](=O)[O-])cc1	OX1R antag-1 90 | OX1R HTRF conf 63 | CHO-K1 HTRF cnt 110
O=C(NCc1ccccn1)c1cc(-c2ccccc2)nc2ccccc12	none
CCN(CC(=O)NCCc1ccc(S(N)(=O)=O)cc1)Cc1ccccc1	none
CCO/C(C)=N/n1c2nc3ccccc3nc2c2c(=O)n(C3CCCC3)c(C)nc21	OX1R antag-1 100 | OX1R HTRF conf inactive | CHO-K1 HTRF cnt 36
CC(=O)Nc1ccc(NC(=O)c2ccc([N+](=O)[O-])cc2Cl)cc1	none
CCN(CC)c1ccc(N=Nc2nn(C)c(C)c2[N+](=O)[O-])cc1	OX1R antag-1 88.2 | OX1R HTRF conf inactive | CHO-K1 HTRF cnt 29.3
C/C(=N/NC(=O)CN1CCN(Cc2ccccc2)CC1)c1ccc([N+](=O)[O-])cc1	OX1R antag-1 77 | OX1R HTRF conf inactive | CHO-K1 HTRF cnt 29
O=C(/C=C/c1ccc([N+](=O)[O-])cc1)NNC(=O)C1CC1	OX1R antag-1 137 | OX1R HTRF conf inactive | CHO-K1 HTRF cnt 66
CCCCCCN1C[C@@H](O)[C@H](n2cc(C3CC3)nn2)C[C@@H]1c1ccc(C)cc1	none (no result: GPR7 antagonist, OX1R antag-1, CHO parental Ca, OX1R antag-2)
O=C(CN1C(=O)NC2(CCCCCC2)C1=O)NCc1ccccc1Cl	none (no result: GPR7 antagonist)
COc1ccc(NC(=O)C2CC2(Cl)Cl)cc1S(=O)(=O)N1CCCCC1 (stereo not drawn)	none (no result: GPR7 antagonist, OX1R antag-1, CHO parental Ca, OX1R antag-2)
CC(Cl)C(=O)Nc1cc(C(F)(F)F)ccc1N1CCOCC1 (stereo not drawn)	OX1R antag-1 94 | OX1R HTRF conf inactive | CHO-K1 HTRF cnt inactive
CCC(=O)N(C1=C(NC)C(=O)c2ccccc2C1=O)C(C)C	OX1R antag-1 80 | OX1R HTRF conf 66 | CHO-K1 HTRF cnt 64
CCOC(=O)c1c(C)nc2c(C)cccn12	none
COc1ccc(N(CC(=O)NCc2ccco2)S(=O)(=O)c2ccccc2)cc1	none
COC(=O)c1cc2c(c3c4cc(OC)ccc4n(S(=O)(=O)c4ccc(OC)cc4)c13)C(=O)N(Cc1ccco1)C2	none (no result: GPR7 antagonist, OX1R antag-1, CHO parental Ca, OX1R antag-2)
O=C1C2C3C=CC(C3)C2C(=O)N1c1ccncc1 (stereo not drawn)	none
Cc1ccc(-c2cc(C(=O)Nc3cc(C)ccc3O)no2)cc1	none
Cc1cc(=O)oc2cc(Oc3ccc([N+](=O)[O-])cc3[N+](=O)[O-])ccc12	OX1R antag-1 89 | OX1R HTRF conf 59 | CHO-K1 HTRF cnt 71
Cc1cc(N(C)C)ccc1N=Nc1ccc2ncccc2c1	OX1R antag-1 83 | OX1R HTRF conf 75 | CHO-K1 HTRF cnt inactive
COc1ccc(CNc2nc(-c3ccccc3)nc3ccccc23)cc1OC	OX1R antag-1 85 | OX1R HTRF conf 68 | CHO-K1 HTRF cnt inactive
COC(=O)c1nn(-c2ccc(OC)cc2)c(=O)c2c(N)sc(C)c12	OX1R antag-1 83 | OX1R HTRF conf inactive | CHO-K1 HTRF cnt 43
CCN(CC(=O)Nc1ccccc1C(F)(F)F)C(=O)CCc1nc2ccccc2c(=O)[nH]1	OX1R antag-1 82 | OX1R HTRF conf inactive | CHO-K1 HTRF cnt inactive
c1ccc(C[n+]2cccc3c4ccccc4ccc32)cc1	OX1R antag-1 77 | OX1R HTRF conf inactive | CHO-K1 HTRF cnt 47
NC(=O)[C@H]1CC2(CC(c3cccc(NC(=O)[C@H]4CCC(=O)N4)c3)=NO2)CN1C(=O)c1cc([N+](=O)[O-])cc([N+](=O)[O-])c1 (stereo partly drawn)	OX1R antag-1 91.2 (no result: GPR7 antagonist) | OX1R HTRF conf inactive | CHO-K1 HTRF cnt 57.3
CCN1C(=O)c2ccc(C(=O)Nc3nccs3)cc2C1=O	OX1R antag-1 90 | OX1R HTRF conf inactive | CHO-K1 HTRF cnt 29
Cc1occc1C(=O)N=Nc1c(O)n(C)c2ccccc12	none
